Measured values as given in ChEMBL document CHEMBL4024801, “Synthesis and Structure-Activity Relationship (SAR) Studies of Novel Pyrazolopyridine Derivatives as Inhibitors of Enterovirus Replication” (J Med Chem, 2018).

What was measured:
Enterovirus A71 = assay: Antiviral activity against Enterovirus A71 infected in monkey LLC-MK2 cells assessed as protection against virus-induced cytopathic effect after 3 to 4 days by crystal violet staining-based spectrophotometric method; type: functional, cell-based; conditions: Enterovirus A
How it was run: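 EV-A71 was tested in LLC-MK2 cells grown in DMEM with 10% FBS, penicillin, streptomycin and glutamine, at a low MOI preset to give full CPE in 3–4 days. Compound was dissolved in DMSO and diluted 2-fold, in triplicate. Cells were fixed with formaldehyde when control CPE was maximal, then stained with crystal violet and read at OD590. EC50 came from a 7-point four-parameter or sigmoidal fit.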

Coxsackievirus B3 = assay: Antiviral activity against Coxsackievirus B3 infected in human HeLa-RW cells assessed as protection against virus-induced cytopathic effect after 3 to 4 days by crystal violet staining-based spectrophotometric method; type: functional, cell-based; conditions: Enterovirus B
How it was run: (§1)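 HeLa-RW cells grown in DMEM with penicillin, streptomycin, glutamine and 10% FBS. They were infected at a low MOI pre-set to give full CPE in 3-4 days. Compound in DMSO was added as serial 2-fold dilutions (7 points), each in triplicate. When control CPE was maximal, cells were fixed with 4% formaldehyde, stained with 0.25% crystal violet and read at OD590. EC50 came from a four-parameter or sigmoidal fit.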

Poliovirus 1 = assay: Antiviral activity against Poliovirus 1 infected in human HeLa-RW cells assessed as protection against virus-induced cytopathic effect after 3 to 4 days by crystal violet staining-based spectrophotometric method; type: functional, cell-based; conditions: Enterovirus C; how it was run: as §1
Poliovirus 3 = assay: Antiviral activity against Poliovirus 3 infected in human HeLa-RW cells assessed as protection against virus-induced cytopathic effect after 3 to 4 days by crystal violet staining-based spectrophotometric method; type: functional, cell-based; conditions: Enterovirus C; how it was run: as §1
LLC-MK2 = assay: Cytotoxicity against monkey LLC-MK2 cells after 3 to 4 days by crystal violet staining-based spectrophotometric method; type: cell-based, Macaca mulatta; conditions: rhesus monkey
How it was run: (§2)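 Uninfected cells (HeLa-RW or LLC-MK2, in DMEM with penicillin, streptomycin, glutamine and 10% FBS) were exposed to serial 2-fold compound dilutions for the same period as the CPE assay. They were then fixed with formaldehyde, stained with crystal violet and read by OD590 spectrophotometry to derive CC50. Values are means ± s.d. of 3 experiments, or the average of triplicates in one.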

[1] = Cytotoxicity against human HeLa-RW cells after 3 to 4 days by crystal violet staining-based spectrophotometric method; type: cell-based; how it was run: as §2
[2] = Selectivity index, ratio of CC50 for monkey LLC-MK2 cells to EC50 for Enterovirus A71; type: toxicity; conditions: read-out: Ratio CC50/EC50
How it was run: (§3)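 LLC-MK2 cells in DMEM with 10% FBS were used for both arms. For EC50, cells were infected with EV-A71 at a low MOI giving full CPE in 3–4 days and exposed to 2-fold compound dilutions, in triplicate. For CC50, uninfected cells got 2-fold dilutions for the same period. Both arms were formaldehyde-fixed, crystal violet-stained and read at OD590.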

[3] = Selectivity index, ratio of CC50 for human HeLa-RW cells to EC50 for Coxsackievirus B3; type: toxicity; conditions: read-out: Ratio CC50/EC50
How it was run: as §3, with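 “HeLa-RW” for “LLC-MK2”, “CVB3-H3” for “EV-A71”, “triplicate, with a 7-point fit.” for “triplicate.”, “fixed,” for “formaldehyde-fixed,”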

[4] = Selectivity index, ratio of CC50 for human HeLa-RW cells to EC50 for Poliovirus 1; type: toxicity; conditions: read-out: Ratio CC50/EC50
How it was run: (§4)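 HeLa-RW cells grown in DMEM with penicillin, streptomycin, glutamine and 10% FBS were infected at a low MOI chosen to give full CPE in 3-4 days. Serial 2-fold compound dilutions from DMSO stocks were tested in triplicate. When control CPE was maximal, cells were formaldehyde-fixed, crystal violet-stained and read at OD590. EC50 came from a 7-point curve. CC50 used uninfected cells over the same period.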

[5] = Selectivity index, ratio of CC50 for human HeLa-RW cells to EC50 for Poliovirus 3; type: toxicity; conditions: read-out: Ratio CC50/EC50; how it was run: as §4

SMILES	EC50 (Enterovirus A71) [µM]	EC50 (Coxsackievirus B3) [µM]	EC50 (Poliovirus 1) [µM]	EC50 (Poliovirus 3) [µM]	CC50 (LLC-MK2) [µM]	CC50 ([1]; hela-rw) [µM]	selectivity ratio [2]	selectivity ratio [3]	selectivity ratio [4]	selectivity ratio [5]	CC50 ([1]; HeLa-RW cells) [µM]
CC(C)n1ncc2c(C(=O)Nc3ccc(F)c(S(N)(=O)=O)c3)cc(-c3cccs3)nc21	0.8	1.1	> 10	> 10	50	> 200	62.5	> 182	–	–	–
CC(C)n1ncc2c(NC(=O)c3ccc(F)cc3)cc(-c3cccs3)nc21	4	4.7	> 10	> 10	50	12	12.5	2.6	–	–	–
CC(C)n1ncc2c(C(=O)Nc3cccc(F)c3)cc(-c3cccs3)nc21	2.4	0.8	> 25	> 25	> 200	> 200	> 83.3	> 250	–	–	–
CC(C)n1ncc2c(C(=O)Nc3cc(S(N)(=O)=O)ccc3F)cc(-c3cccs3)nc21	0.5	0.7	6.3	6.3	25	18	50	25.7	2.9	2.9	–
CC(C)n1ncc2c(C(=O)Nc3cncnc3)cc(-c3cccs3)nc21	0.4	0.7	10	10	20	18	50	25.7	1.8	1.8	–
CC(C)n1ncc2c(C(=O)Nc3cccc(C(N)=O)c3)cc(-c3cccs3)nc21	0.8	0.7	6.3	6.3	25	18	31.3	25.7	2.9	2.9	–
CC(C)n1ncc2c(C(=O)Nc3ccccc3S(N)(=O)=O)cc(-c3cccs3)nc21	2.5	2.6	> 25	> 25	25	10	10	3.8	–	–	–
CC(C)n1ncc2c(C(=O)Nc3cccc(S(=O)(=O)N(C)C)c3)cc(-c3cccs3)nc21	0.8	1	> 10	> 10	> 200	12	> 250	12	–	–	–
CC(C)n1ccc2c(C(=O)Nc3cccnc3)cc(-c3cccs3)nc21	0.8	1.3	> 10	> 10	25	18	31.3	13.8	–	–	–
CC(C)n1ncc2c(C(=O)Nc3cccnc3)cc(-c3cccs3)nc21	0.5	0.4	10	10	> 200	25	> 400	62.5	2.5	2.5	–
CC(C)n1ncc2c(C(=O)Nc3ncccn3)cc(-c3cccs3)nc21	0.5	0.6	> 10	> 10	75	37.5	150	62.5	–	–	–
CC(C)n1ccc2c(C(=O)Nc3ccccn3)cc(-c3cccs3)nc21	1.2	2.2	> 10	> 10	> 200	18.8	> 167	8.5	–	–	–
CC(C)n1ncc2c(C(=O)Nc3ncccn3)cc(-c3ccsc3)nc21	1.2	1.2	> 10	> 10	50	40	41.7	33.3	–	–	–
CC(C)n1ncc2c(C(=O)Nc3cccnc3)cc(-c3ccsc3)nc21	2.4	0.6	> 10	> 10	37	18	15.4	30	–	–	–
CC(C)n1ncc2c(C(=O)Nc3ccccc3F)cc(-c3cccs3)nc21	2.3	1.4	7	7	50	12.5	21.7	8.9	1.8	1.8	–
CC(C)n1ncc2c(C(=O)Nc3ccncn3)cc(-c3cccs3)nc21	0.5	0.6	> 10	> 10	50	20	100	33.3	–	–	–
CC(C)n1ncc2c(C(=O)N3CCc4cccnc43)cc(-c3cccs3)nc21	12.5	9.4	> 10	> 10	50	37.5	4	4	–	–	–
CC(C)n1ncc2c(C(=O)Nc3cccc(S(N)(=O)=O)c3)cc(-c3cccs3)nc21	1.3	1.3	5	5	25	–	19.2	167	10	10	50 to 200
CC(C)n1ncc2c(C(=O)Nc3ccc(F)cn3)cc(-c3cccs3)nc21	1.2	0.7	> 10	> 10	> 200	37.5	> 167	53.6	–	–	–
CNS(=O)(=O)c1cccc(NC(=O)c2cc(-c3cccs3)nc3c2cnn3C(C)C)c1	0.7	0.5	> 10	> 10	25	12	35.7	24	–	–	–
CC(C)n1ncc2c(C(=O)Nc3c(F)cc(F)cc3F)cc(-c3cccs3)nc21	3	1.8	> 25	> 25	> 200	> 200	> 66.7	> 111	–	–	–
CC(C)n1ncc2c(C(=O)Nc3ccc(S(C)(=O)=O)cc3)cc(-c3cccs3)nc21	0.5	1	> 10	> 10	50	200	100	200	–	–	–
CC(C)n1ncc2c(C(=O)Nc3ccccn3)cc(-c3cccs3)nc21	0.5	0.8	> 10	> 10	> 200	> 200	> 400	> 250	–	–	–
CC(C)n1ncc2c(C(=O)Nc3ccncc3)cc(-c3cccs3)nc21	0.4	0.6	> 10	> 10	6.3	6	15.8	10	–	–	–
CC(C)n1ncc2c(C(=O)Nc3ccncn3)cc(-c3ccsc3)nc21	0.8	1.2	> 10	> 10	> 200	> 200	> 250	> 167	–	–	–
CC(C)n1ncc2c(C(=O)Nc3ccccn3)cc(-c3ccsc3)nc21	0.8	1.2	> 10	> 10	25	18	31.3	15	–	–	–
